Assay results from paper PMC7984436 (Clinical Pharmacology in Drug Development, 2020).
“Also recorded” adds a separate entry of the source. Where two headings read alike, the source gives them in different places.

Assays:
CYP3A [1] = settings: oral contraceptives that are substrates of CYP3A; cited from earlier work
[2] = cited from earlier work; for elimination half-life: background statement for the sampling period, no reference given
[3] = assay type: in vivo, human; settings: for t1/2: mean ± SD; for Tmax: median (minimum through maximum); for Cmax: n = 22, mean ± SD
CYP3A [4] = settings: cited from earlier work
[5] = Safety monitoring in the phase 1 study; assay type: in vivo, human; settings: healthy subjects
Summary of the method: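 Healthy adults aged 18-55 took part in a single-centre, open-label, two-period, single-sequence study with 24-day on-site confinement. Period 1 gave a single oral 150 mg extended-release CYP2B6 probe substrate dose after at least a 10-hour fast. Period 2 repeated that dose on day 12 of 16 days of oral test compound. Throughout, safety checks covered adverse events, physical exams, vital signs, ECG, haematology, chemistry and urinalysis.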

JAK1 = settings: less potent against JAK2, JAK3, and tyrosine kinase; cited from earlier work
CYP2B6 = test: In vivo effect of upadacitinib on CYP2B6; design: species or system human
[6] = system: CYP enzymes (CYP1A2, CYP2B6, CYP2C8, CYP2C9, CYP2C19, CYP2D6, and CYP3A4); settings: at clinically relevant concentrations, cited from earlier work
[7] = system: CYP1A2, CYP2C9, CYP2C19, or CYP2D6; settings: chronic dosing of upadacitinib 30 mg once daily, healthy volunteers; cited from earlier work
[8] = cited from earlier work
[9] = cited from earlier work; remark: listed apart in the source
CYP2B6 mRNA = settings: in vitro, at concentrations higher than clinically relevant; cited from earlier work
[10] = Period 1, day 1: bupropion 150-mg single dose
[11] = Period 2, day 12: upadacitinib 30 mg once daily + bupropion 150-mg single dose
[12] = Study period 1, day 1: bupropion 150 mg alone
[13] = Study period 2, day 12: upadacitinib 30 mg once daily + bupropion 150 mg
[14] = with upadacitinib relative to bupropion alone
[15] = with upadacitinib 30 mg once daily
[16] = with multiple doses of rifampin (broad CYP inducer)
[17] = with the strong CYP3A inhibitor ketoconazole

For C#C[C@]1(O)CC[C@H]2[C@@H]3CCc4cc(O)ccc4[C@H]3CC[C@@]21C [ethinylestradiol], the “impact of upadacitinib on exposure” value (CYP3A [1]) is listed as “no impact”.
In the case of C[C@H]1NC(C)(C)CO[C@]1(O)c1cccc(Cl)c1 [Hydroxybupropion, hydroxybupropion], the elimination half-life [2] is listed as “approximately 20 hours”, the “range of variability in hydroxybupropion exposures” value ([2]; inter- and intrasubject variability) is listed as 20% to 50% and the “Hydroxybupropion-to-bupropion metabolic ratio, AUCinf, central value, reference” value [3, 10] is listed as 16.9. The “Hydroxybupropion-to-bupropion metabolic ratio, AUCt, central value, reference” value [3, 10] was 16.5, the “Hydroxybupropion-to-bupropion metabolic ratio, Cmax, central value, reference” value [3, 10] was 3.83 and the “Hydroxybupropion-to-bupropion metabolic ratio, AUCinf, central value, test” value [3, 11] was 13.2. For the same compound, the “Hydroxybupropion-to-bupropion metabolic ratio, AUCt, central value, test” value [3, 11] was 13.1, the “Hydroxybupropion-to-bupropion metabolic ratio, Cmax, central value, test” value [3, 11] was 3.45 and the t1/2 [3, 12] was 25.1 ± 6.8 h. For the same compound, the Tmax [3, 12] was 10.0 (5.0‐24.0) h, the Cmax ([3]; Study period 1, day 1: bupropion 150 mg alone, plasma) was 336 ± 150 ng/mL and the t1/2 [3, 13] was 23.9 ± 5.6 h. For the same compound, the Tmax [3, 13] was 10.0 (6.0‐24.0) h, the Cmax ([3]; Study period 2, day 12: upadacitinib 30 mg once daily + bupropion 150 mg, plasma) was 264 ± 121 ng/mL and the “AUCt ratio of central values, point estimate” value ([3]; with upadacitinib 30 mg once daily relative to bupropion alone) was 0.726. The “exposures (AUCinf) lower when administered with upadacitinib” value ([3]; with upadacitinib 30 mg once daily versus bupropion alone) was 28%, the “Hydroxybupropion-to-bupropion metabolic ratio, AUCinf, ratio of central values, point estimate” value [3, 14] was 0.780 and the “Hydroxybupropion-to-bupropion metabolic ratio, AUCt, ratio of central values, point estimate” value [3, 14] was 0.790. The “Hydroxybupropion-to-bupropion metabolic ratio, Cmax, ratio of central values, point estimate” value [3, 14] was 0.902.
For CC(NC(C)(C)C)C(=O)c1cccc(Cl)c1 (stereo not shown) [Bupropion, bupropion], the elimination half-life [2] is given as “approximately 20 hours”, the Tmax [3, 13] is given as 5.0 (3.0‐8.0) h and the AUC(0-inf) ([3]; human, plasma, oral, 150 mg) is given as 859 ng·h/mL. It also gave an AUC(0-t) ([3]; human, plasma, oral, 150 mg) of 869 ± 271 ng·h/mL and a Cmax ([3]; human, plasma, oral, 150 mg, Cmax, Study period 1, day 1: bupropion 150 mg alone, plasma) of 83.5 ± 26.2 ng/mL.
In the case of Cc1ncc2n1-c1ccc(Cl)cc1C(c1ccccc1F)=NC2 [midazolam], the “decrease in exposures of midazolam” value (CYP3A [4]; chronic dosing of upadacitinib 30 mg once daily, healthy volunteers) is listed as 26%, the “decrease in midazolam AUC” value (CYP3A [4]; [15]) is listed as 26% and the “decrease in midazolam Cmax” value (CYP3A [4]; [15]) is listed as 26%.
For CC[C@@H]1CN(C(=O)NCC(F)(F)F)C[C@@H]1c1cnc2cnc3[nH]ccc3n12 [upadacitinib], the “discontinuation because of adverse events” value ([5]; n = 22) is given as “no subject discontinued because of AEs”, the “severity of the majority of treatment-emergent adverse events” value ([5]; n = 22, upadacitinib 30 mg once daily and bupropion 150 mg) is given as “mild in severity” and the JAK1 inhibition (JAK1) is given as “potently inhibits”. The “effect on bupropion exposures (Cmax or AUC)” value (CYP2B6; bupropion on day 12 of 16-day upadacitinib 30 mg once daily regimen) was “no relevant effect”, the “effect on pharmacokinetics of substrates metabolized by CYP2B6” value (CYP2B6; upadacitinib 30 mg once daily, multiple doses) was “no relevant effect; also recorded: lack of relevant effect” and the “inhibition or induction of the activity of CYP enzymes” value [6] was “did not inhibit or induce”. The “inhibitor or inducer of drug-metabolizing enzymes, including CYP2B6” value ([6]; in vitro) was “not an inhibitor or inducer”, the “effects on CYP1A2, CYP2C9, CYP2C19, or CYP2D6 activity” value [7] was “no relevant effects” and the “dose eliminated unchanged in urine” value [8] was “approximately 20%”. The “decrease in upadacitinib AUC” value [9, 16] was ~60%, the “decrease in upadacitinib Cmax” value [9, 16] was “approximately 50%” and the “increase in upadacitinib AUC” value [9, 17] was 75%. The “increase in upadacitinib Cmax” value [9, 17] was 70% and the “CYP2B6 mRNA expression” value (CYP2B6 mRNA) was “increase in CYP2B6 mRNA expression”.
For C#C[C@]1(O)CC[C@H]2[C@@H]3CCC4=CC(=O)CC[C@@H]4[C@H]3CC[C@@]21CC [levonorgestrel], the “impact of upadacitinib on exposure” value (CYP3A [1]) is listed as “no impact”.
